From the RNAGym collection of RNA variant scans (doi:10.1126/science.aae0568) come the findings set out here.

This sample holds only a part of the variants without activity.

B1: tRNA (parent)
chain: GUUCCGUUGGCGUAAUGGUAACGCGUCUCCCUCCUAAGGAGAAGACUGCGGGUUCGAGUCCCGUACGGAACG

In the data set the parent is B1. Description: yeast fitness relative to wild type (ratio to wild type); higher = fitter; tRNA-Arg(CCU), competitive growth, 37 C, YPD. An outline of the steps: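 Variants of the tRNA-Arg(CCU) gene were chemically synthesised with a 3% per-site mutation rate across 69 sites and placed at the native genomic locus in Saccharomyces cerevisiae. Six parallel replicates of the pooled strains were competed in YPD at 37°C for 24 hours, and gene amplicons from the start and end populations were read by 100-nucleotide paired-end sequencing. Darwinian fitness relative to wild type was derived from changes in genotype frequencies. Genotypes required ≥ 100 starting reads, and estimates < 0.5 were set to 0.5.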
U13A U32A: the yeast fitness was found to be 0.69. With A36G A65C the figure was 0.9; with U16G A20C A21G C30U, 0.579; with U28G C31U, 0.544. The figure for A20G C29G A37G G67C is at most 0.5; for G18C A36G it is 0.769. As to U2A A20C G68U, the yeast fitness amounted to 1.01.

Regarding A36C A45U, the yeast fitness was 0.591. On to G18C A36U C61A G63C, for which the yeast fitness was at most 0.5. With A20U C34G A36C C55U A65U the figure was at most 0.5; with C55U C62A, 0.627. With C11U U19G C27U G48A C61G the figure was at most 0.5. As to C5G A45U C61U C66U, the yeast fitness is at most 0.5. The figure for U2A G12A A21C G48C is at most 0.5. The figure for G6C G50A is 0.865; for G6C C11G A15C G25C C27G C30G G38C A70C it is at most 0.5. With A20C C24U A42C C55G the figure was at most 0.5; with G9C C34G C61U, 0.553; with C27U C55A, 0.583. Consider U13A A14U A40C, for which the yeast fitness is 0.556. With C11U C61U G68A the figure was 0.615. With C29G A37G the figure was 0.599; with C5G G58A G67C, 0.687. The figure for G6A A36G A45C is 0.751. In the case of U3C U26C G44C U54A A69C, the yeast fitness is at most 0.5. With G10A A15U the figure was 0.681. With A20G C27U the figure was 1.1; with G6A C29U C31A C34U G56A, at most 0.5; with C11G C30U A65G, 0.595. The figure for G12C C30G A45U C46A is 0.608; for U7C G18C G38C C62A it is at most 0.5.

C4A G38A: the yeast fitness amounted to 0.805. The figure for U2C G50C G51A C55U is 0.582; for U3A G18A A45G A57C it is at most 0.5; for G9A C11U A69C it is 0.787. The figure for C24U C34G G56A is at most 0.5; for A37U G52A A57C C60A it is at most 0.5. For the variant A40U A42C G44A G51A, the yeast fitness was at most 0.5.

As for C33G A42U, the yeast fitness was found to be 0.73.

Regarding C5G G25A C46U G50C C66U, the yeast fitness is at most 0.5.

With U19C C27U C33G C34G G44A G50A G52A, the yeast fitness is at most 0.5. With U2G G12A G41C A57U the figure was at most 0.5; with G12A U19C U28C C55G, at most 0.5; with G9A C22U C30A C49A C55A C61A C62U C66U, at most 0.5.

As for U7G C49A, the yeast fitness is 0.665. The figure for G9A U28A G41C A65C G67C is 0.579. For C24G A65U G68A, the yeast fitness is at most 0.5.

As for U13G C29U C31U U35A A57C, the yeast fitness was at most 0.5.

A21G G39C: the yeast fitness was 0.732.

Consider C27A C66G, for which the yeast fitness was determined as 0.673.

For C5G U8C G48C, the yeast fitness is at most 0.5. With U7A C29G C46G, the yeast fitness was at most 0.5. With C5U U16G C24U the figure was 0.776. Regarding C4U U13C C24U C49U, the yeast fitness is at most 0.5. With A37U G51A C66G the figure was at most 0.5; with C4U C22G U54A, 0.558.

Consider A36C C55A, for which the yeast fitness was at most 0.5. The figure for A15G A42G is 0.929. With G12C C30G the figure was 0.666. The figure for C4A C46U A57C is 0.529; for C24U G52A A57C it is at most 0.5; for C4U C22U C31U C60G A70G it is 0.52. In the case of A15U C22G C31U A65U A69U, the yeast fitness is at most 0.5.

On to G25A C55U A69C, for which the yeast fitness was 0.639.

Consider C4G C22A C66U, for which the yeast fitness was at most 0.5.

On to G41C C49G, for which the yeast fitness was found to be 0.702. For G17C A57U, the yeast fitness is 0.52. For the variant C27U A36U U54A A69C, the yeast fitness is 0.624. With A65C A70G the figure was 1.06. With U3C A43C C61A the figure was 0.612; with C5U C49U A65U, 0.644; with C11G C27U C33U, 0.584.

Consider G6C U8C A14G, for which the yeast fitness is 0.522.

Consider C46A A57G, for which the yeast fitness was 0.964.

With C31A A57G C61U, the yeast fitness is at most 0.5. The figure for A14C C22G G25C A42G G44A C61G is at most 0.5.

On to A20G C24U U32A C49U C55A, for which the yeast fitness is at most 0.5. Take A20U A36U G44A G51C G52A: the yeast fitness is at most 0.5. The figure for A21U A36C A45C G48A C55A is at most 0.5; for A43C U53C C66U A70C it is at most 0.5.

In the case of C27U C29U C49G, the yeast fitness was at most 0.5. With U3C U19A A43G the figure was 0.677; with C11G C29U C61A A65C, at most 0.5. For A43G G52A A69U A70C, the yeast fitness was at most 0.5. The figure for C5G G10A C11G U16G C33G A65G is at most 0.5; for C5G G23C C33U A43C U64A it is at most 0.5; for U3A A21U U28A A42C A57G C66A it is at most 0.5. The figure for U3C G63A A70U is 0.655; for U7A C11G C31G U32C A43U it is at most 0.5; for U8C U13G it is 0.841. With U3A C4G G6A U26G A70U the figure was at most 0.5; with C29A C31G C55A G58A, 0.568; with U2C C27U A69C, 0.729.

U19G G56A G67U: the yeast fitness was at most 0.5. With G25C C31U the figure was 0.87.

As for C5A A21C C30G C34U G58C, the yeast fitness is at most 0.5. With C22U C27A A45G G48C the figure was at most 0.5; with G12A A36U A37C A43G A57U, at most 0.5. As for C31G C62U A65G, the yeast fitness stood at 0.71.

For U19A G48C G67C, the yeast fitness was at most 0.5. For the variant C5U G10A C27G A57G, the yeast fitness was 0.541.

As to U3A A42G, the yeast fitness was 0.73. With U3A C22G C29G C46U A70U the figure was at most 0.5; with A15U A42C, 0.787; with G44C U64C, 0.858. With C5A G10C U26C G51A the figure was at most 0.5. With A15C U26A G50C the figure was at most 0.5; with A15G A21G C34U G44A C61A A70C, at most 0.5. Consider G44A C55G G63C, for which the yeast fitness is at most 0.5. On to G6A G12A A15C C24A, for which the yeast fitness was at most 0.5. With A40C A65C the figure was 0.825. With U13G C24A A45G the figure was at most 0.5; with C30A G52A A57U, at most 0.5. Take A20C G38A C49A G58C A65G G68A A69C: the yeast fitness was found to be 0.589.

Regarding A15U U19A A36U U54A, the yeast fitness is at most 0.5.

As to G52A U53A C66U, the yeast fitness was at most 0.5. With U19A C29A the figure was 0.712; with U7A C33U, 0.592. The figure for C34G G58C A65U is at most 0.5.

G9C U28A C29A U35G: the yeast fitness is at most 0.5. The figure for C30U C33U A43G is 0.569; for C60G C61G it is at most 0.5. The figure for A20C C34G A43C G56A C61U is 0.705; for U2C U35A U47A C49U C55U C66U it is at most 0.5; for U3G A45G C49G it is 0.633. The figure for U3A A20G A43U C55G C61U is at most 0.5; for U8C A37C G51A it is at most 0.5; for G6A C60U it is 0.675. As for U13A C61G A70G, the yeast fitness was found to be 0.6.

As for U7G C61U C66A, the yeast fitness is 0.626.

For the variant A15U C61U, the yeast fitness worked out at 0.673. For the variant G17C C34A A57C, the yeast fitness came to 0.561. As for A37U C49A C62U, the yeast fitness came to 0.579. The figure for C24U A36G C61U is 0.655. Consider U32C C61U, for which the yeast fitness was 0.987.

On to G17C G18C C22A U28C C60A C66U, for which the yeast fitness amounted to 0.677. The figure for C4U A42U C61A A65C is at most 0.5; for C5U A15U C27G it is at most 0.5; for C33A G51A it is 0.659. With C33G A45C the figure was 0.684; with A14U A43G C62U, at most 0.5. The figure for U13C A15U U16A U19A is at most 0.5; for G41C C55G it is 0.621; for C5G G18A C27G C30U C31G it is at most 0.5. Consider U8C G18C A21C G63A, for which the yeast fitness was 0.587.

On to C29U C55G, for which the yeast fitness came to 0.614. The figure for G9C A15C C31G A40G A43U is at most 0.5; for C11G C34U C62G it is 0.542; for C27U U47G it is 0.621. The figure for U8C C27U A70G is 0.738.

Consider U19C C22U C55A C66U, for which the yeast fitness was at most 0.5. The figure for G17A U35G G63A G68C is at most 0.5. With C4G C5G A14U C46G A69U the figure was at most 0.5; with C4G C11G C46U U59C C62G A65U, at most 0.5; with G12A A14G A37U, 0.551. With U7G G41C G58C U59C the figure was at most 0.5; with C4G G10A A42C U54G, at most 0.5. As for U19C G44C, the yeast fitness stood at 1. The figure for A20C C24G A69U is at most 0.5; for G9A C31U C60U C62U it is at most 0.5; for U2C G10C A36C it is 0.587. The figure for A15U U19C C31U A40C A57U is at most 0.5; for C5G U64C it is 0.978. With A14G U47G C62U the figure was at most 0.5; with U19G G41U, 0.691; with U19G A43C U53C C55G A70U, at most 0.5. In the case of C4A G17A A42U C55G, the yeast fitness was at most 0.5.
